Test results: ChEMBL document CHEMBL4406821, “Novel dual inhibitors targeting CDK4 and VEGFR2 synergistically suppressed cancer progression and angiogenesis” (Eur J Med Chem, 2019)
The source made the active and inactive calls. The calls are words filed in the database; no cut-off is given here.

Legend:
[1] = biological target: Tyrosine-protein kinase CSK (Homo sapiens) (UniProt P41240); assay: Inhibition of recombinant full length human CSK at 1 uM using poly(Glu, Tyr) 4:1 as substrate incubated for 40 mins in presence of [gamma-33P]-ATP by scintillation counting method relative to control
In short: (§1)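 Tested at a single 1 uM in an outsourced commercial kinase-profiling panel, read as percent inhibition. Each value is the mean of two independent experiments.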

[2] = biological target: Tyrosine-protein kinase Lck (Homo sapiens) (UniProt P06239); assay: Inhibition of recombinant human full length LCK at 1 uM using KVEKIGEGTYGVVYK as substrate incubated for 40 mins in presence of [gamma-33P]-ATP by scintillation counting method relative to control
[3] = biological target: T1, Vascular endothelial growth factor receptor 2 (Homo sapiens, UniProt P35968); assay: Inhibition of VEGFR2 in HUVEC cells assessed as reduction in Akt phosphorylation at 20 to 40 nM incubated for 48 hrs by Western blot analysis; assay type: cell-based
In short: (§2)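 HUVECs were maintained in 1640 medium with 10% FBS. They were treated with graded concentrations for 48 h, PBS-washed and lysed in RIPA buffer. Immunoblots were probed for total and phospho VEGFR2, STAT3, Akt, Erk1 and Src, each at 1:1000. β-actin served as loading control.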

[4] = biological target: Serine/threonine-protein kinase A-Raf (Homo sapiens) (UniProt P10398); assay: Inhibition of recombinant human A-Raf (273 to end residues) at 1 uM using myelin as substrate incubated for 40 mins in presence of [gamma-33P]-ATP by scintillation counting method relative to control
In short: (§3)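 Kinase panel profiling at 1 μM performed by Eurofins KinaseProfiler; percent inhibition reported as mean of two independent experiments.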

[5] = biological target: Serine/threonine-protein kinase MARK1 (Homo sapiens) (UniProt Q9P0L2); assay: Inhibition of recombinant human MARK1 (2 to end residues) at 1 uM using KKKVSRSGLYRSPSMPENLNRPR as substrate incubated for 40 mins in presence of [gamma-33P]-ATP by scintillation counting method relative to control
[6] = biological target: Calcium/calmodulin-dependent protein kinase type IV (Homo sapiens) (UniProt Q16566); assay: Inhibition of recombinant full length human CAMK4 at 1 uM using calmodulin as substrate incubated for 40 mins in presence of [gamma-33P]-ATP by scintillation counting method relative to control; in short: as §3
[7] = biological target: SNF-related serine/threonine-protein kinase (Homo sapiens) (UniProt Q9NRH2); assay: Inhibition of recombinant human SNRK (1 to 505 residues) at 1 uM using KKLRRTLSFAEPG as substrate incubated for 40 mins in presence of [gamma-33P]-ATP by scintillation counting method relative to control; in short: as §1
[8] = biological target: Serine/threonine-protein kinase PAK 5 (Homo sapiens) (UniProt Q9P286); assay: Inhibition of recombinant human PAK5 (425 to end residues) at 1 uM using RRRLSFAEPG as substrate incubated for 40 mins in presence of [gamma-33P]-ATP by scintillation counting method relative to control
[9] = biological target: Tau-tubulin kinase 2 (Homo sapiens) (UniProt Q6IQ55); assay: Inhibition of recombinant human TTBK2 (1 to331 residues) at 1 uM using casein as substrate incubated for 40 mins in presence of [gamma-33P]-ATP by scintillation counting method relative to control; in short: as §1
[10] = biological target: Dual specificity mitogen-activated protein kinase kinase 3 (Homo sapiens) (UniProt P46734); assay: Inhibition of recombinant human MKK3 at 1 uM incubated for 40 mins in presence of [gamma-33P]-ATP by scintillation counting method relative to control
[11] = biological target: T1, Vascular endothelial growth factor receptor 2; assay: Inhibition of VEGFR2 in HUVEC cells assessed as reduction in STAT3 phosphorylation at 20 to 40 nM incubated for 48 hrs by Western blot analysis; assay type: cell-based; in short: as §2
[12] = biological target: Serine/threonine-protein kinase PLK2 (Homo sapiens) (UniProt Q9NYY3); assay: Inhibition of recombinant human SNK (65 to 409 residues) at 1 uM using casein as substrate incubated for 40 mins in presence of [gamma-33P]-ATP by scintillation counting method relative to control
[13] = biological target: Casein kinase I isoform gamma-1 (Homo sapiens) (UniProt Q9HCP0); assay: Inhibition of recombinant human CK1gamma1 (25 to 355 residues) at 1 uM using KRRRALS(p)VAS as substrate incubated for 40 mins in presence of [gamma-33P]-ATP by scintillation counting method relative to control; in short: as §3
[14] = biological target: Serine/threonine-protein kinase ULK2 (Homo sapiens) (UniProt Q8IYT8); assay: Inhibition of recombinant human ULK2 (1 to 306 residues) at 1 uM using as casein substrate incubated for 40 mins in presence of [gamma-33P]-ATP by scintillation counting method relative to control; in short: as §1
SiHa = assay: Induction of apoptosis in human SiHa cells assessed as decrease in Rb phosphorylation incubated for 48 hrs by Western blot analysis; assay type: functional, cell-based
In short: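 Cancer cells were exposed to graded concentrations for 48 h, washed three times in PBS and lysed in RIPA buffer. Immunoblots were probed with anti-Rb, anti-phospho-Rb, anti-Ki67 and anti-Bcl-2, each at 1:1000. β-actin served as loading control.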

[15] = biological target: Dual specificity mitogen-activated protein kinase kinase 1 (Homo sapiens) (UniProt Q02750); assay: Inhibition of recombinant human full length MEK1 at 1 uM using as unactive MAPK2 substrate incubated for 40 mins in presence of [gamma-33P]-ATP by scintillation counting method relative to control
[16] = biological target: Ephrin type-B receptor 4 (Homo sapiens) (UniProt P54760); assay: Inhibition of recombinant human EPhB4 (561 to end residues) at 1 uM using poly (Glu, Tyr) 4:1 as substrate incubated for 40 mins in presence of [gamma-33P]-ATP by scintillation counting method relative to control
[17] = biological target: Tyrosine-protein kinase ZAP-70 (Homo sapiens) (UniProt P43403); assay: Inhibition of recombinant human full length ZAP70 at 1 uM using poly(Glu, Tyr) 4:1 as substrate incubated for 40 mins in presence of [gamma-33P]-ATP by scintillation counting method relative to control
[18] = AUMC (0 to t) in Sprague-Dawley rat at 10 mg/kg, iv by HPLC-MS analysis; assay type: ADME, organism-based; conditions: in vivo
In short: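 Rats fitted with jugular vein catheters for serial blood sampling. Compound dissolved in saline with 5% (v/v) DMSO and given as a single 10 mg/kg dose iv or po after an overnight fast, n = 5 per group. Plasma isolated at once and measured by HPLC with tandem MS detection. Parameters derived by noncompartmental fitting.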

[19] = Toxicity in NOD/SCID BALB/c mouse xenografted with human SiHa cells assessed as body weight at 40 mg/kg, po administered for 21 days; assay type: organism-based; conditions: in vivo, 504 h
In short: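 Female NOD/SCID Balb/c mice, 6–8 weeks, implanted subcutaneously in right flank with 2×10^6 SiHa cells in 100 µL medium. At 100 mm³ tumors, randomized (5 mice/group) to daily oral gavage. Body weight monitored every 3 days; study ended day 21.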

T1 sequence (P35968 whole entry): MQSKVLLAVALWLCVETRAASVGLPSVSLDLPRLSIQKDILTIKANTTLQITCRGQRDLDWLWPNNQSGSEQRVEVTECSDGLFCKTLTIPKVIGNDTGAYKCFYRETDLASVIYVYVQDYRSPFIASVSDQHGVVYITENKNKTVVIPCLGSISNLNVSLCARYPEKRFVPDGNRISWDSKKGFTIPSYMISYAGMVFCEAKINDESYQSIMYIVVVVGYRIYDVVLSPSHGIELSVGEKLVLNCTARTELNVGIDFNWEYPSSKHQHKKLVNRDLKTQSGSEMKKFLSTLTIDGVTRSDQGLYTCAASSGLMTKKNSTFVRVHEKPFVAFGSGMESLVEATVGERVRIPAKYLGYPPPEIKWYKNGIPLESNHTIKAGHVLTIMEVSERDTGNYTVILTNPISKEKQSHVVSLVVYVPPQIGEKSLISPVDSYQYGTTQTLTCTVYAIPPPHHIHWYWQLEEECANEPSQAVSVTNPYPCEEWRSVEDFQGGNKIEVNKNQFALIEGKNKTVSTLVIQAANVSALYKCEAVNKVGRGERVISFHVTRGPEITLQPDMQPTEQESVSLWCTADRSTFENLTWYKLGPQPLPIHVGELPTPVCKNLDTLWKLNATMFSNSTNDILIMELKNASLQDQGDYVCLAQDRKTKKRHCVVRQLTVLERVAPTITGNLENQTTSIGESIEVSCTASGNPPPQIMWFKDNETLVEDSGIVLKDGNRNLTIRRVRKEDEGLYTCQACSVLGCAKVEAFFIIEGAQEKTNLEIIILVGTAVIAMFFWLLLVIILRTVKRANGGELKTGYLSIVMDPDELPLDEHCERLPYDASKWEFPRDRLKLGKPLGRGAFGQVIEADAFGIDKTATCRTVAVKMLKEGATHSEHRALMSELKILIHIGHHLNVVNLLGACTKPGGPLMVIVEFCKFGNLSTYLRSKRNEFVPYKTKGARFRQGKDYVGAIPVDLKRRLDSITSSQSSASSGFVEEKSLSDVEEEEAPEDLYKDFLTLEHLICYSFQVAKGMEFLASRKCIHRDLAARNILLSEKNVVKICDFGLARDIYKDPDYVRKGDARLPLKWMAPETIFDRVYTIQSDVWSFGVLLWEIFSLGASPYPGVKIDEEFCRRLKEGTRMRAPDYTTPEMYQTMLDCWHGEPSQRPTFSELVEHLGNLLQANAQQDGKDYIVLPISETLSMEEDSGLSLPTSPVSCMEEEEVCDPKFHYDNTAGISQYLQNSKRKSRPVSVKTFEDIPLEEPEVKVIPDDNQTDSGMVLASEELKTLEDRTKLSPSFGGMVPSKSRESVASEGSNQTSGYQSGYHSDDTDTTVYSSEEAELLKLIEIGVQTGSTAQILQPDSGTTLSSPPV
Tyrosine-protein kinase CSK (Homo sapiens), sequence (P41240 2-450 limits assumed): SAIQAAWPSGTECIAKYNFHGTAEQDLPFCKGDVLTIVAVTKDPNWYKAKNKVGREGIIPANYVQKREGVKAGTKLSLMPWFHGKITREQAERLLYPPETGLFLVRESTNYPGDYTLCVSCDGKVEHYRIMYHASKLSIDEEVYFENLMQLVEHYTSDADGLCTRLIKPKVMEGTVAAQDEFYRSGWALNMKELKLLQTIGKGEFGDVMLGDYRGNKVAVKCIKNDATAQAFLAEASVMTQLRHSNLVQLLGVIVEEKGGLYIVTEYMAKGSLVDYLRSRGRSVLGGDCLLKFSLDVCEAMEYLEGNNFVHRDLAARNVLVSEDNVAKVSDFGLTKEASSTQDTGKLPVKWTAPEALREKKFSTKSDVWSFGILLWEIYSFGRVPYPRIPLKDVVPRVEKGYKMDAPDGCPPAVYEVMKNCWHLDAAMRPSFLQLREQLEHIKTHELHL
Casein kinase I isoform gamma-1 (Homo sapiens), sequence (Q9HCP0 whole entry, looked up, the tested form may be a part, canonical isoform): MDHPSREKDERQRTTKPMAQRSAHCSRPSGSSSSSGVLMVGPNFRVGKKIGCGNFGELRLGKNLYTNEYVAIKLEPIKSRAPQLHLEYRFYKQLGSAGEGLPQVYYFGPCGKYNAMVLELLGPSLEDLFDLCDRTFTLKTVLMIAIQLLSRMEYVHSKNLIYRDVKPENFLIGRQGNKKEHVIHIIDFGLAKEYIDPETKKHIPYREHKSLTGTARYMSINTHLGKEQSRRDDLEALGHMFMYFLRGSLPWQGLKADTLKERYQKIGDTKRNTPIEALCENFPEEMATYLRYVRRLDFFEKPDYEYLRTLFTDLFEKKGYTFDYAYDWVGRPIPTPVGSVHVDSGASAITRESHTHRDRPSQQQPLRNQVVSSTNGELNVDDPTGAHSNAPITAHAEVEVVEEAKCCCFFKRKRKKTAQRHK
Tau-tubulin kinase 2 (Homo sapiens), sequence (Q6IQ55 whole entry, the tested form may be a part): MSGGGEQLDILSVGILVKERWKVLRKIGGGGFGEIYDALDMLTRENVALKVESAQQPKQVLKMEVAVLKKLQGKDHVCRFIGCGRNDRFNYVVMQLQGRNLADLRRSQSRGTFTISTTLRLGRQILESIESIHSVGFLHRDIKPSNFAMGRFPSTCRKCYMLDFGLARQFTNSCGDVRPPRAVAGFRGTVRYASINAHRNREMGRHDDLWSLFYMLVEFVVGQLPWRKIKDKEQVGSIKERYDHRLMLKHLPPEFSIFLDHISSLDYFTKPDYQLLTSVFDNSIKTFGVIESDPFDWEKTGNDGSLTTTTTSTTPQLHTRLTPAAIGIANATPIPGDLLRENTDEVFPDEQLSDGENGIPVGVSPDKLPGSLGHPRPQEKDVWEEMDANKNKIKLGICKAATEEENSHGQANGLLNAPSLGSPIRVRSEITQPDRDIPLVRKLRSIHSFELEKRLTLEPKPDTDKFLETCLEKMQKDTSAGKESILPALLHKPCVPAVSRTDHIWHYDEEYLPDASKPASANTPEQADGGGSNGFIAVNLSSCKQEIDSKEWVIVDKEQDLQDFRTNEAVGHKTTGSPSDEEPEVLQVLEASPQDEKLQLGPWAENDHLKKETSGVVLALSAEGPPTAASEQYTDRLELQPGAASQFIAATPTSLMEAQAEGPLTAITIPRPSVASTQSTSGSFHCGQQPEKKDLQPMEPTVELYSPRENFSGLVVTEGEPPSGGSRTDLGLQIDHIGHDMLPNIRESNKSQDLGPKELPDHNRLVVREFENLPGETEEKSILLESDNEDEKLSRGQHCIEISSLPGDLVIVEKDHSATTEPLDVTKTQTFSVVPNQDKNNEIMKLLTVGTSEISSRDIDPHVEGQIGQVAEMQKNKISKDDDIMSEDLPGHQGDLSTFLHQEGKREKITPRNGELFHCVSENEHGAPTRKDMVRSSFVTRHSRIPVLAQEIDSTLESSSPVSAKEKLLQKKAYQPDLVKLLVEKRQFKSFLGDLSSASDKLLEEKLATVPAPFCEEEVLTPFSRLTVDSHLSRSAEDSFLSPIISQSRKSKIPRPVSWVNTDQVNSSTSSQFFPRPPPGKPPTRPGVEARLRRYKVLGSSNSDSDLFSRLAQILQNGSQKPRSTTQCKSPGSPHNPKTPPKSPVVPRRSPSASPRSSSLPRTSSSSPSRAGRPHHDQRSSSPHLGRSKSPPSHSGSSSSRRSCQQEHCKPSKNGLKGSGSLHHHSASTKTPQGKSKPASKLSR
Tyrosine-protein kinase ZAP-70 (Homo sapiens), sequence (P43403 whole entry): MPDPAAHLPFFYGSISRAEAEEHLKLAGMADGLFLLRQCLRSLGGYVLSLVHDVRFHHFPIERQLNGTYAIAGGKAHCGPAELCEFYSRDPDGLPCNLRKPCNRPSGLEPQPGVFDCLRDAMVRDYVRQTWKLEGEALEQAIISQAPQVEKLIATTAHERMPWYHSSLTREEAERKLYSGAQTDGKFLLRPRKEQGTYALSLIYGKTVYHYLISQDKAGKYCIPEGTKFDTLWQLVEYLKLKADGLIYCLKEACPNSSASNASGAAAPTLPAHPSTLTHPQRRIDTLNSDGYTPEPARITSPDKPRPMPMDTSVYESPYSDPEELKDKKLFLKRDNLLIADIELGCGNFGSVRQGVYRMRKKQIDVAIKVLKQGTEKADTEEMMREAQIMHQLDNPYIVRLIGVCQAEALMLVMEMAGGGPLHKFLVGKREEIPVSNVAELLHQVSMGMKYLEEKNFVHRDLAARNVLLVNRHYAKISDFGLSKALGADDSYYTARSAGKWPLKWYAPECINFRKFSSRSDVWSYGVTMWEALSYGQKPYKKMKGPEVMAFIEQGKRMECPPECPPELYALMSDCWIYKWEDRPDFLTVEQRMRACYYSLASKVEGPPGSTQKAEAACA
Calcium/calmodulin-dependent protein kinase type IV (Homo sapiens), sequence (Q16566 whole entry, the tested form may be a part): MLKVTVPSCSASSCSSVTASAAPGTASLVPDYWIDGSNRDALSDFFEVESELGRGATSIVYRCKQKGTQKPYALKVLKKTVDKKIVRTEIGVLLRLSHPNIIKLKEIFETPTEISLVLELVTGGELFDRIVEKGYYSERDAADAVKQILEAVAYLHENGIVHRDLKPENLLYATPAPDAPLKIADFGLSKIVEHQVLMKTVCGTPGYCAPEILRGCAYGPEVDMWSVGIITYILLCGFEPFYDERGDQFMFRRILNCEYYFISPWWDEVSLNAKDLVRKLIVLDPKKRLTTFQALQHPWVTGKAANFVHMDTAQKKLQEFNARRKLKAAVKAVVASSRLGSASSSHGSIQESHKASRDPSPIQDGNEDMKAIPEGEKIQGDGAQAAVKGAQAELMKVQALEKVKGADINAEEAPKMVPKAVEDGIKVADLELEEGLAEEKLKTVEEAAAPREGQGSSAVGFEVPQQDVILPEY
Tyrosine-protein kinase Lck (Homo sapiens), sequence (P06239 2-509 limits assumed): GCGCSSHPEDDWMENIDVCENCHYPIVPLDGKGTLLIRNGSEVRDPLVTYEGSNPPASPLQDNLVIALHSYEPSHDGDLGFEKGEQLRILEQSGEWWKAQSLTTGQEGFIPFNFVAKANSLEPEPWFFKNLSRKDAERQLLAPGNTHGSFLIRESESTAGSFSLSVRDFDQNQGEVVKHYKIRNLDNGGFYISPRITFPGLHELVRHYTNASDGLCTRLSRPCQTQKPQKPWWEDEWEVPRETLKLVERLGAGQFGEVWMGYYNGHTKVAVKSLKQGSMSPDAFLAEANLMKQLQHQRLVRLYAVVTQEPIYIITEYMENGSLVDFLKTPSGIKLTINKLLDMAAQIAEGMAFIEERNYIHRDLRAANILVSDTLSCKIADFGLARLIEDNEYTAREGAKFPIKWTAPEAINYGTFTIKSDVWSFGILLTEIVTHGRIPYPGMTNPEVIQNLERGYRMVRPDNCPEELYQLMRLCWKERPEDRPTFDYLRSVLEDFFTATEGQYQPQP

| Compound | inhibition [1] | inhibition [2] | inhibition [3] | inhibition [4] | inhibition [5] | inhibition [6] | inhibition [7] | inhibition [8] | inhibition [9] | inhibition [10] | inhibition [11] | inhibition [12] | inhibition [13] | inhibition [14] | Activity (SiHa) | inhibition [15] | inhibition [16] | inhibition [17] | AUMCt [18] | Activity [19] |
| --- | --- | --- | --- | --- | --- | --- | --- | --- | --- | --- | --- | --- | --- | --- | --- | --- | --- | --- | --- | --- |
| Cc1ccc(NC(=O)C2(C(=O)Nc3ccc(Nc4ncc(F)c(-c5cc(F)c6nc(C)n(C(C)C)c6c5)n4)cc3)CC2)cc1 | 0% | 49% | Active | 19% | 74% | 6% | 0% | 28% | 0% | 8% | Active | 47% | 23% | 0% | Dose-dependent effect | 7% | 42% | 11% | 17 mg/L.hr |  |
| COc1cc2nccc(Oc3ccc(NC(=O)C4(C(=O)Nc5ccc(F)cc5)CC4)cc3)c2cc1OC [CABOZANTINIB] |  |  |  |  |  |  |  |  |  |  |  |  |  |  |  |  |  |  |  | Non-Toxic |
